The source of these data is ChEMBL document CHEMBL1129351, “Hypoxia-selective antitumor agents. 14. Synthesis and hypoxic cell cytotoxicity of regioisomers of the hypoxia-selective cytotoxin 5-[N,N-bis(2-chloroethyl)amino]-2,4-dinitrobenzamide” (J Med Chem, 1996).

A value given as a limit tells only on which side of the number the result lay.

The subject of assay [1] is CHO-AA8. The assay is described as follows: Inhibition of growth under aerobic conditions in AA8 cells. The format is functional, cell-based. The following applies: Cricetulus griseus. The procedure, abridged:
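Growth-inhibition microassay: AA8 cells, 200 per well, were grown 24 h, then exposed aerobically to drug in RMEM with 5% fetal bovine serum for 18 h and washed three times. After a further 78 h they were stained with methylene blue. IC₅₀ = concentration giving 50% growth inhibition relative to controls; means ± SEM, values without SEM from a single determination.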

A short description of assay [2]: Potency in clonogenic assay, defined by hypersensitivity factor calculated for UV4 cells versus AA8 cells [IC50(AA8)/IC50(UV4)]. It counts as functional, Cricetulus griseus.
Assay [3] can be described thus: Potency in clonogenic assay defined by Hypersensitivity factor calculated for AA8 cells versus EMT6 cells [IC50(AA8)/IC50 (EMT6)]. It counts as functional. The method, boiled down:
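Aerobic growth-inhibition microassay run in parallel on AA8 (200/well), UV4 (300/well) and murine mammary EMT6 (75/well) cells. After 24 h growth, cells were given 18 h drug exposure in RMEM/5% FBS, washed, grown a further 78 h, and stained with methylene blue. The hypersensitivity factor is IC₅₀(AA8)/IC₅₀(named line), reported as intraexperiment means ± SEM.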

The subject of assay [4] is CHO-AA8. Kind of assay: Compound was tested for the concentration required to reduce cell survival under hypoxic conditions, using the cell line AA8 in the clonogenic assay. The format is functional, Cricetulus griseus. The procedure, abridged:
(§1)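 Clonogenic assay on early-plateau Chinese hamster cells, grown in spinner flasks (AA8 to 10⁶/mL, UV4 to 6 × 10⁵/mL) and resuspended in fresh medium. Stirred 10 mL suspensions at 10⁶/mL were exposed to drug for 1 h under continuous 5% CO₂ in N₂; cells and drug solutions were pre-equilibrated under gas for 1 h. C₁₀ = concentration (µM) giving 10% survival relative to controls.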

For assay [5], the system named is UV4. The assay is described as follows: Compound was tested for the concentration required to reduce cell survival under hypoxic conditions, using the cell line UV4 in the clonogenic assay. It counts as functional, Cricetulus griseus. The procedure, abridged:
as §1

Assay [6] can be described thus: The ratio of C10 values in air and N2 using AA8 cell line. It counts as functional, CHO-AA8. The method, boiled down: (§2)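 Stirred early-plateau suspensions (10⁶/mL) of AA8 or UV4 cells were exposed to drug for 1 h under continuous gassing with 5% CO₂ in air or in N₂, after 1 h pre-equilibration, and then plated for clonogenic survival. C₁₀ (10% survival) was found for each gas phase and the ratio C₁₀(air)/C₁₀(N₂) reported.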

The nature of assay [7]: The ratio of C10 values in air and N2 using UV4 cell line. The format is functional. The method, boiled down: as §2
For assay [8], the system named is CHO-AA8. The assay is described as follows: Inhibitory activity against AA8 cell growth in aerobic condition after 4 hr of exposure. The format is functional, cell-based. The following applies: Cricetulus griseus, CHO-AA8, 4 h.

In assay [1], `O=C(NCC(O)CO)c1cc([N+](=O)[O-])cc([N+](=O)[O-])c1N(CCCl)CCCl` (stereo unspecified) showed an IC50 of 500 µM. The values for the Hypersensitivity factor in assay [2] and in assay [3] were 4.9 and 1.8, respectively.

On to `CN(C)CCNC(=O)c1cc([N+](=O)[O-])c(N(CCCl)CCCl)cc1[N+](=O)[O-]`, for which the C10 worked out at 120 µM in assay [4] and 12 µM in assay [5]. In addition, in assay [1], the IC50 was found to be 12 µM. For the same compound, the Hypersensitivity factor in assay [2] is given as 13; in assay [3], 5.8. Moreover, the Ratio in assay [6] was found to be 3.2; in assay [7], 7.5.

Take `O=C(NCC(O)CO)c1cc([N+](=O)[O-])c(N(CCCl)CCCl)c([N+](=O)[O-])c1` (stereo unspecified): in assay [1], the IC50 was found to be 320 µM. In addition, the Hypersensitivity factor was 0.9 in assay [2] and 2.3 in assay [3].

For `O=C(NCC(O)CO)c1c([N+](=O)[O-])ccc(N(CCCl)CCCl)c1[N+](=O)[O-]` (stereo unspecified), in assay [1], the IC50 came to 652 µM. For the same compound, the Hypersensitivity factor in assay [2] is reported as 2.7; in assay [3], 1.7.

In assay [1], `NC(=O)c1cc([N+](=O)[O-])c([N+](=O)[O-])cc1N(CCCl)CCCl` returned an IC50 of 1.6 µM. Moreover, the Hypersensitivity factor in assay [2] is 0.88; in assay [3] it was 0.43.

For the compound `CN(C)CCNC(=O)c1cc(N(CCCl)CCCl)c([N+](=O)[O-])cc1[N+](=O)[O-]`, the C10 in assay [4] worked out at 1300 µM; in assay [5], 400 µM. Also, the Hypersensitivity factor in assay [2] was 3.1; in assay [3], 6.7. Further, the Ratio in assay [6] was 3.1; in assay [7] it was 44.

Turning to `NC(=O)c1ccc(N(CCCl)CCCl)c([N+](=O)[O-])c1[N+](=O)[O-]`, half-maximal inhibition in assay [1] (IC50) required 20 µM. Further, the values for the Hypersensitivity factor in assay [2] and in assay [3] were 1 and 3.1, respectively.

Consider `NC(=O)c1cc([N+](=O)[O-])c(N(CCCl)CCCl)cc1[N+](=O)[O-]`, for which half-maximal inhibition in assay [1] (IC50) required 11 µM. In addition, the Hypersensitivity factor in assay [2] was 2.8; in assay [3] it was 1.9.

Compound `NC(=O)c1cc(N(CCCl)CCCl)c([N+](=O)[O-])cc1[N+](=O)[O-]` registered a C10 in assay [5] of 3400 µM. Besides, the results for the Hypersensitivity factor in assay [2] and in assay [3] were 6.4 and 1.1, respectively. In addition, the Ratio in assay [7] was 42.

Regarding `O=C(NCC(O)CO)c1ccc(N(CCCl)CCCl)c([N+](=O)[O-])c1[N+](=O)[O-]` (stereo unspecified), in assay [1], it took 108 µM to reach half-maximal inhibition (IC50). Besides, the Hypersensitivity factor in assay [2] is reported as 2.3; in assay [3], 3.

The compound `NC(=O)c1c([N+](=O)[O-])ccc(N(CCCl)CCCl)c1[N+](=O)[O-]` came in with an IC50 in assay [1] greater than 244 µM. Also, the Hypersensitivity factor in assay [2] is recorded as greater than 2.6.

Take `CN(C)CCNC(=O)c1c([N+](=O)[O-])ccc(N(CCCl)CCCl)c1[N+](=O)[O-]`: the C10 in assay [4] and in assay [5] was 2200 µM in each case. In assay [1], this compound yielded an IC50 of 426 µM. Further, the Hypersensitivity factor in assay [2] was 2.7; in assay [3], 3. In addition, the Ratio is 2.2 in assay [6] and 116 in assay [7].

`O=C(NCC(O)CO)c1cc([N+](=O)[O-])c(N(CCCl)CCCl)cc1[N+](=O)[O-]` (stereo unspecified): the IC50 in assay [1] amounted to 81 µM. The Hypersensitivity factor is 12 in assay [2] and 3.5 in assay [3].

The compound `NC(=O)c1cc([N+](=O)[O-])cc([N+](=O)[O-])c1N(CCCl)CCCl` gave an IC50 in assay [1] of 73 µM. The Hypersensitivity factor in assay [2] is reported as 4.3; in assay [3], 0.7.

Turning to `CN(C)CCNC(=O)c1cc([N+](=O)[O-])c([N+](=O)[O-])cc1N(CCCl)CCCl`, the results for the C10 in assay [4] and in assay [5] were 44 µM and 18 µM, respectively. In addition, inhibition in assay [1] was half-maximal at 4 µM (IC50). Moreover, the values for the Hypersensitivity factor in assay [2] and in assay [3] were 1.4 and 3, respectively. In addition, the Ratio in assay [6] was 0.098; in assay [7], 1.8.

Consider `CN(C)CCNC(=O)c1ccc(N(CCCl)CCCl)c([N+](=O)[O-])c1[N+](=O)[O-]`, for which the C10 in assay [4] was 140 µM; in assay [5] it was 160 µM. Also, in assay [1], inhibition was half-maximal at 13 µM (IC50). Moreover, the Hypersensitivity factor was 1 in assay [2] and 1.2 in assay [3]. In addition, the figures for the Ratio in assay [6] and in assay [7] were 0.82 and 4, respectively.

For `CN(C)CCNC(=O)c1cc([N+](=O)[O-])c(N(CCCl)CCCl)c([N+](=O)[O-])c1`, the C10 in assay [4] stood at 270 µM; in assay [5] it was 250 µM. This compound also returned an IC50 in assay [1] of 62 µM. In addition, the Hypersensitivity factor in assay [2] is 1.8; in assay [3] it was 2.1. For the same compound, the Ratio came out at 0.96 in assay [6] and 1.04 in assay [7].

Consider `O=C(NCC(O)CO)c1cc([N+](=O)[O-])c([N+](=O)[O-])cc1N(CCCl)CCCl` (stereo unspecified), for which the IC50 in assay [1] came out at 73 µM. In addition, the values for the Hypersensitivity factor in assay [2] and in assay [3] were 1.5 and 1.9, respectively.

Consider `NC(=O)c1cc([N+](=O)[O-])c(N(CCCl)CCCl)c([N+](=O)[O-])c1`, for which the IC50 in assay [1] stood at 97 µM. Further, the Hypersensitivity factor in assay [2] was 1.5; in assay [3] it was 1.3.

Compound `NC(=O)c1cc(N(CCCl)CCCl)c(NO)cc1[N+](=O)[O-]` had an IC50 in assay [8] of 180 µM.

Compound `O=C(NCC(O)CO)c1cc(N(CCCl)CCCl)c([N+](=O)[O-])cc1[N+](=O)[O-]` (stereo unspecified) returned a C10 in assay [5] of 3600 µM. For the same compound, the Hypersensitivity factor in assay [2] is recorded as 3.4; in assay [3], 2.3. The Ratio in assay [7] is reported as 8.6.

The compound `CN(C)CCNC(=O)c1cc([N+](=O)[O-])cc([N+](=O)[O-])c1N(CCCl)CCCl` displayed an IC50 in assay [1] of 150 µM. The compound also showed a C10 in assay [5] of 1100 µM. Further, the values for the Hypersensitivity factor in assay [2] and in assay [3] were 13 and 2.5, respectively. The Ratio in assay [6] was greater than 2.35; in assay [7] it was 68.
